Consider 13 compounds from ChEMBL document CHEMBL1135400, “Alpha2-adrenoreceptors profile modulation and high antinociceptive activity of (S)-(-)-2-[1-(biphenyl-2-yloxy)ethyl]-4,5-dihydro-1H-imidazole” (J Med Chem, 2002).

The target of assay [1] is T1, Adrenergic receptor alpha-2 (Rattus norvegicus) (UniProt P22086+P19328+P22909). The assay can be described thus: pKb value using clonidine as agonist for Alpha-2 adrenergic receptor. In kind it is functional. The method, boiled down: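 Prostatic rat vas deferens held under 0.1 Hz electrical stimulation, with prazosin, propranolol (1 µM) and cocaine (10 µM) present. Compounds lacking agonist activity were tested against clonidine. Dose ratios were taken at clonidine ED50 at one antagonist concentration, tested six times. Dissociation constant by the van Rossum method.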

Assay [2] deals with Imidazoline I2 binding sites (Oryctolagus cuniculus). Kind of assay: Displacement of [3H]idazoxan from imidazoline receptor I-2 binding sites in rabbit kidney membrane. A general note: Loss of bound radioactivity is the signal in a displacement assay; it reports binding, not function.
The target in assay [3] is T2, Adrenergic receptor alpha-2 (Rattus norvegicus, UniProt P22086+P19328+P22909).
T2 sequence (P22086 whole entry): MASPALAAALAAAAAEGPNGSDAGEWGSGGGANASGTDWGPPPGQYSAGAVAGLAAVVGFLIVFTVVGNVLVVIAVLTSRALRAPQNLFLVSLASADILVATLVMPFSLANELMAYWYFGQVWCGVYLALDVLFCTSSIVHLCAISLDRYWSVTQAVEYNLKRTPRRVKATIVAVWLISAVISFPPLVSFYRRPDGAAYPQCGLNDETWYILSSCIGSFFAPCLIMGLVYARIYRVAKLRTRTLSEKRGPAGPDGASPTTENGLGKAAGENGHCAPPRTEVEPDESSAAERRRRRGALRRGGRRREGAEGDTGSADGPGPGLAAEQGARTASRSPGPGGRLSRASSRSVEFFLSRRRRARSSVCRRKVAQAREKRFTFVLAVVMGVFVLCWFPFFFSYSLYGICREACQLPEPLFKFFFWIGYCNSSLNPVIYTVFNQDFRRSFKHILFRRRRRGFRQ
T2 sequence (P19328 whole entry): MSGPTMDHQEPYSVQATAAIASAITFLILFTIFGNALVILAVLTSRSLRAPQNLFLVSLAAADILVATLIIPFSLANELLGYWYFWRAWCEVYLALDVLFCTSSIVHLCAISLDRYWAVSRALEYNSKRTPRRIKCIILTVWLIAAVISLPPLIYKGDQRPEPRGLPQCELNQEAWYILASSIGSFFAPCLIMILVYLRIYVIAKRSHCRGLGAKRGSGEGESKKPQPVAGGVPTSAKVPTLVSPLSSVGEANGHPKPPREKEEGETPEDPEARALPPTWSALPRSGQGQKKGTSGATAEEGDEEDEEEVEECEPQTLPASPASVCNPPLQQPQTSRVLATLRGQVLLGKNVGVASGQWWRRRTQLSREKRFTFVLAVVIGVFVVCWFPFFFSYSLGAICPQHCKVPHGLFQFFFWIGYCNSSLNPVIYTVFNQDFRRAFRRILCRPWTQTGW
T2 sequence (P22909 whole entry): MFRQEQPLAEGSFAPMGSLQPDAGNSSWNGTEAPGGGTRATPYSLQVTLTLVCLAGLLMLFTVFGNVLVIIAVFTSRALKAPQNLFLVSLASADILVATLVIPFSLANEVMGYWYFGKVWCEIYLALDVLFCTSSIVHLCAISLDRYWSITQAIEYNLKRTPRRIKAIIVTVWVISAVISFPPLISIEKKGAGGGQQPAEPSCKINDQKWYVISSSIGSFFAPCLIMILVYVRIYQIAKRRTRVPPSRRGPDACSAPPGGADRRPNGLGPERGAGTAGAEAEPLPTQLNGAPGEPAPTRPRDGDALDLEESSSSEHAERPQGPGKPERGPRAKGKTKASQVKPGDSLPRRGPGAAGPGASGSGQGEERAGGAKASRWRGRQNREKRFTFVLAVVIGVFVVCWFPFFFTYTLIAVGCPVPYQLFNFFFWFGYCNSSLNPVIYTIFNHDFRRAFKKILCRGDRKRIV
Kind of assay: Displacement of [3H]clonidine from Alpha-2 adrenergic receptor of rat cortex membrane. In outline: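 Rat cerebral cortex membranes (200 µg protein) in 50 mM Tris-HCl pH 7.4, 5 nM [3H]clonidine, 10–12 competitor concentrations, 45 min at 25 °C; GF/B filtration, scintillation counting. Nonspecific binding with 10 µM phentolamine. Triplicate points; IC50 by nonlinear regression, Ki by Cheng–Prusoff, curves repeated at least three times, pKi ± SEM.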

The nature of assay [4]: Relative binding affinity for Alpha-2 adrenergic receptor and I2 imidazoline binding site (Antilog of the difference between pKi). In outline: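 Ratio from two radioligand assays. α2: rat cortex membranes with 5 nM [3H]clonidine, nonspecific binding with 10 µM phentolamine. I2: rabbit kidney membranes with 5 nM [3H]idazoxan, adrenoreceptors masked by 10 µM norepinephrine, nonspecific binding with 10 µM cirazoline. Both assays 45 min at 25 °C, Ki by Cheng–Prusoff.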

The target in assay [5] is T3, Adrenergic receptor alpha-1 (Rattus norvegicus) (UniProt P15823+P23944+P43140). Kind of assay: Inhibition of Alpha-1 adrenergic receptor twitch response in rat vas deferens in presence of cirazoline, pD2 is -log ED50. Type of assay: tissue-based.
Assay [6] has as its target T1, Adrenergic receptor alpha-2 (Rattus norvegicus). Kind of assay: Antilog of the difference between pD2 of Alpha-2 adrenergic receptor and pD2 of Alpha-1 adrenergic receptor.
Assay [7] shares this target. Kind of assay: pD2 is -log ED50 required to produce 50% inhibition of the twitch response in rat vas deferens (intrinsic activity in presence of clonidine) for Alpha-2 adrenergic receptor. Type of assay: tissue-based. The method, boiled down: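 Prostatic portion (12 mm) of male albino rat (125–150 g) vas deferens, 37 °C, O2/CO2 95%/5%, 1 g loading tension. Physiological salt solution had 0.54 mM MgCl2, prazosin ([…]), propranolol (1 µM) and cocaine (10 µM). Field stimulation was 0.1 Hz, 3 ms, 10–15 V, recorded isometrically.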

Assay [8] has the same target. The assay can be described thus: pD2 is -log ED50 required to produce 50% inhibition of the twitch response in rat vas deferens (intrinsic activity in presence of cirazoline) for Alpha-2 adrenergic receptor. Type of assay: tissue-based. To be noted: in the assay text read “clonidine” for “cirazoline”. In outline: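 Prostatic portion (12 mm) of male rat vas deferens (125–150 g) at 37 °C under 95% O2/5% CO2, 1 g load. Bath contains 0.54 mM MgCl2, prazosin, 1 µM propranolol and 10 µM cocaine.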

Assay [9] addresses T3, Adrenergic receptor alpha-1 (Rattus norvegicus). The assay can be described thus: pKb value using (-)-norepinephrine as agonist for Alpha-1 adrenergic receptor.

Each structure is given as a SMILES string.

Usually pKb stands for the negative decadic logarithm of the Kb, by convention in mol/L. As to `c1ccc(Cc2ccccc2OCC2=NCCN2)cc1`, the pKb in assay [1] worked out at 7.14. Moreover, the “Log Ki” value in [2] is reported as -6.7; in assay [3], -6.52. Moreover, the Ratio in assay [4] is 0.66. Also, the pD2 in assay [5] came to 5.27.

Regarding `CC(Nc1ccccc1-c1ccccc1)C1=NCCN1` (centres undefined), the “Log Ki” value is recorded as -4.9 in assay [2] and -7 in assay [3]. The Ratio in assay [6] amounted to 42.7; in [4] it was 126. Besides, the results for the pD2 in assay [7] and in assay [5] were 8.36 and 6.73, respectively.

As for `CC(Oc1ccccc1)C1=NCCN1` (centres undefined), the pKb in assay [1] stood at 7.29. Moreover, the “Log Ki” value in assay [2] is given as -5.57; in assay [3], -7.01. Further, the Ratio in assay [4] is 27.5. Further, the pD2 in assay [5] came to 5.2.

Take `C[C@H](Oc1ccccc1-c1ccccc1)C1=NCCN1`: the “Log Ki” value in assay [3] was -7.5. Also, the pD2 in assay [7] stood at 8.55; in assay [5], 7.51.

`C[C@@H](Oc1ccccc1-c1ccccc1)C1=NCCN1`: the “Log Ki” value in [3] was -7. Further, the results for the pD2 in [7] and in assay [5] were 7.4 and 6.23, respectively.

On to `CC(Oc1ccccc1-c1ccccc1)C1=NCCN1` (centres undefined) [BIPHENYLINE], for which the “Log Ki” value in assay [3] is recorded as -7.91. Also, the pD2 amounted to 8.52 in assay [7] and 7.2 in assay [5].

Turning to `CC(Oc1cccc(-c2ccccc2)c1)C1=NCCN1` (centres undefined), the “Log Ki” value in [2] is listed as -6.57; in [3], -6.92. For the same compound, the figures for the Ratio in assay [6] and in assay [4] were 135 and 2.2, respectively. The pD2 in [8] worked out at 6.66; in assay [5] it was 4.53.

In assay [1], `c1ccc(NCC2=NCCN2)cc1` [PHENAMAZOLINE] displayed a pKb of 6.38. Besides, the “Log Ki” value in [2] is recorded as -7.48; in assay [3], -7.14. The Ratio in assay [4] is 0.46. Further, in [5], the pD2 is 4.89.

As to `c1ccc(-c2ccccc2OCC2=NCCN2)cc1`, the “Log Ki” value in assay [3] is on record as -7.1. In addition, the figures for the pD2 in assay [7] and in assay [5] were 8.46 and 6.68, respectively.

As to `c1ccc(-c2ccccc2NCC2=NCCN2)cc1`, the “Log Ki” value in assay [2] is listed as -6.09; in [3], -6.45. Besides, the results for the Ratio in [6] and in [4] were 29.5 and 2.3, respectively. The pD2 in assay [7] stood at 7.84; in assay [5], 6.37.

`c1ccc(OCC2=NCCN2)cc1` came in with a pKb in [1] of 6.71. Moreover, in assay [3], the “Log Ki” value was -7.28. For the same compound, in assay [5], the pD2 was found to be 5.26.

In assay [1], `CC(Oc1ccccc1Cc1ccccc1)C1=NCCN1` (centres undefined) came in with a pKb of 6.87. Besides, the results for the “Log Ki” value in assay [2] and in [3] were -5.12 and -6.8, respectively. Moreover, the Ratio in assay [4] was determined as 47.9. Moreover, the pD2 in assay [5] worked out at 5.99.

In the case of `CC(Oc1ccc(-c2ccccc2)cc1)C1=NCCN1` (centres undefined), the values for the pKb in assay [1] and in [9] were 5.81 and 5.92, respectively. Moreover, the “Log Ki” value is -6.74 in assay [2] and -7.5 in assay [3]. Besides, the results for the Ratio in assay [6] and in assay [4] were 0.78 and 5.8, respectively.
